Bioassay records from PubChem.
This is a sample that favours compounds with a hit; in the whole collection about 3.1% have one here.
FGF22 binding: FGF22 (human) thermal shift binding | Q9HCT0 | recombinant FGF22 thermal shift, SYPRO orange fluorescence; percent of sucrose octasulfate shift, DMSO zero | activity (Tm shift, normalised), % at 9.99 µM | actives 1.5% (n = 340,000);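 active = mean Tm shift, scaled 0 neutral to 100 positive control, at about 1.3% or above, every replicate too, limit read from the data; inconclusive = no clear call, values can overlap the other calls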
Target sequence (Q9HCT0 whole entry, looked up): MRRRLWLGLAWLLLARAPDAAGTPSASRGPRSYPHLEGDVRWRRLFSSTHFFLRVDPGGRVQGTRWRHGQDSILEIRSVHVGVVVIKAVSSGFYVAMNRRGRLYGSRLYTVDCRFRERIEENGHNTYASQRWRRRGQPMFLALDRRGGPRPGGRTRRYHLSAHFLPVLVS
PAX8 reporter: inhibitors of PAX8 transcriptional activity in RMG-I cells; actives 1.2% (n = 360,000); RMG-I TPO-luciferase reporter, SteadyGlo, 24 h; inhibition, % at 12.6 µM;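 active = mean replicate inhibition at least 60% with every replicate also reaching 60%; inconclusive = only one of the two criteria is met; inactive = mean below 60% and not all replicates reaching 60%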;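 note: luciferase light reporting Pax8 driven TPO promoter activity; plate controls were median of neutral control wells for no effect and mitoxantrone controls for full effect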
PGC1a acetyl inh: modulators of PGC1a acetylation; actives 0.17% (n = 350,000); U2OS PGC1a acetylation, AlphaScreen anti-acetyl-lysine; with virally co-expressed GCN5 acetyltransferase; inhibition, % at 15.6 µM;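 active = every replicate shows inhibition of at least 40%; inconclusive = mean inhibition at least 40% but some replicate below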;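 note: 0% = neutral control wells and 100% = positive control wells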
FN deposition inh: fibronectin deposition inhibition. AH1F fibroblasts, Alexa488-fibronectin deposition fluorescence, overnight. inhibition, % at 12.6 µM. actives 0.086% (n = 350,000). AID 743247;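 active = mean inhibition across replicates of 30% or more, regardless of how many single replicates reach that level; inconclusive = mean under 30% yet at least half of replicates reach 30%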;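 note: positive control wells lacked labelled fibronectin entirely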
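material = AH1F fibroblast monolayer depositing Alexa488-labelled fibronectin into matrix | amount = 10000 AH1F cells/well | buffer or medium = DMEM plus 2% serum, read in PBS | incubation = 1 h cell adhesion before compound, then overnight fibronectin incubation | detection = fluorescence at 485 nm excitation, 525 nm emission | evaluation = percent inhibition as loss of matrix-bound fibronectin fluorescence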
EWS-Fli inh: blocks EWS/Fli oncoprotein-driven transcription. A673 NR0B1-luciferase reporter, viability-normalised. inhibition, % at 12.6 µM. actives 0.67% (n = 350,000). AID 651661;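 active = mean inhibition of at least 50% after viability correction, with every replicate also passing that limit; inconclusive = mean reaches 50% but only one of two replicates passes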;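 note: firefly luciferase signal divided by Alamar Blue viability fluorescence both relative to DMSO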
Env fusion inh: inhibitors of HIV Env-mediated cell fusion; HeLa-JRFL Env/CEM21 cell fusion, luciferase; inhibition, % at 12.3 µM; actives 1.1% (n = 360,000); AID 651610;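 active = mean replicate inhibition score of at least 50 and every replicate individually at or above 50; inconclusive = only one of the two criteria met; inactive = mean below 50 and not all replicates reaching 50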;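 note: 0% = plate neutral controls and 100% = maraviroc near 300 nM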
Active calls of the source: *; ? = inconclusive; . = no result shown; [ ] = another dose, or the depositor's remark.

SMILES	FGF22 binding	PAX8 reporter	PGC1a acetyl inh	FN deposition inh	EWS-Fli inh	Env fusion inh
C[C@H](NC(=O)c1ncn2c1C(=O)NC[C@H]2C)c1ccccc1	0	3	.	10	-8	-25
CC(C)n1cc(/C=C/c2cc[n+](C)cc2)c2ccccc21	0	83*	8	-96	9	72*
Cc1ccc(S(=O)(=O)Cn2nnnc2C(c2ccccc2)N2CCN(c3ccccc3)CC2)cc1 (stereo unspecified)	.	.	-2	.	.	.
C[C@@H]1CN([C@H](C)CO)C(=O)c2cc(NC(=O)c3ccccc3)ccc2O[C@@H](C)CCCCO[C@@H]1CN(C)Cc1ccc(C(F)(F)F)cc1	0	91*	6	.	6	30[16.7 µM]
C[n+]1c2n(c3ccccc31)N=C(c1ccc(Cl)cc1)CS2	.	29	.	7	.	33
CC(C)(C)[C@@H]1CCC(=O)N(CC[C@H](Sc2ccc(Br)cc2)c2ccccc2)CC1	0	24	.	-14	16	67*
C[C@@H]1CN([C@@H](C)CO)C(=O)Cc2cc(NS(=O)(=O)c3ccccc3)ccc2O[C@@H]1CN(C)Cc1ccc(C(=O)O)cc1	0	.	2	-6	-17	9[16.7 µM]
COC(=O)[C@H]1[C@H](CO)[C@H]2Cn3c(ccc(-c4cccc(F)c4)c3=O)[C@H]2N1C(C)=O	0	-13	.	.	-1	.
COc1ccc2c(c1)[nH]c1c(=O)n(/N=C/c3ccc(OC)c(CN4CCCC4)c3)cnc12	0	5	4	-6	-8	9
O=C(Nc1ccccc1)c1nc[nH]c1C(=O)NCCCNC(=O)c1[nH]cnc1C(=O)Nc1ccccc1	0	3	.	-3	5	18
CC(=O)NC1=NN(C(C)=O)C(C)(CC(=O)OC(C)(C)C)S1 (stereo unspecified)	43*	12	3	.	-7	-12
Cc1ccc(S(=O)(=O)N(C)C[C@@H]2Oc3ccc(NS(=O)(=O)c4ccc(F)cc4)cc3C(=O)N([C@@H](C)CO)C[C@@H]2C)cc1	0	12	4	.	2	25[16.7 µM]
CCN(c1ccccc1)S(=O)(=O)c1ccc(OC)c(NC(=O)c2ccccc2OC)c1	0	-4	2	-2	-10	9
COc1ccc(/C=C2\COc3ccccc3C2=O)c(OC)c1	0	-34	.	9	-88	6
COCc1cn(CC[C@H]2CC[C@@H](NC(=O)Nc3ccc(F)cc3)[C@H](CO)O2)nn1	0	-4	-10	.	3	0[16.7 µM]
O=C(O)c1ccc(N=Nc2c(O)[nH]c3ccccc23)cc1	0	51	49*	-5	34	-25
CO[C@@H](CN(C)S(=O)(=O)c1ccccc1)[C@H](C)CN(Cc1ccccc1Cl)[C@@H](C)CO	0	.	-18	0	0	.
O=C(C[C@@H]1C[C@@H]2c3cc(NS(=O)(=O)c4ccc(F)cc4)ccc3O[C@@H]2[C@@H](CO)O1)NCc1cc(F)ccc1F	0	.	11	14	11	.
CCc1nnc(NC(=O)c2ccc(OCc3c(C)noc3C)c(OC)c2)s1	43*	7	.	3	7	6
O=C(C[C@H]1CC[C@@H]2[C@H](COC[C@@H](O)CN2Cc2ccc(Cl)cc2)O1)NCc1cccc(F)c1	0	.	-9	-3	.	.
CC(=O)N1C[C@H]2[C@@H](c3ccccc31)[C@@H](CO)N2C(=O)c1ccc(F)cc1	0	-37	4	.	0	.
COc1cccc(S(=O)(=O)Nc2ccc3c(c2)[C@@H]2C[C@@H](CC(=O)NCCc4ccccc4)O[C@@H](CO)[C@@H]2O3)c1	0	17	6	.	2	14[16.7 µM]
O=C1OCC2=C1C(c1ccc(F)cc1)c1cc3c(cc1N2)OCCO3 (stereo unspecified)	0	85*	19	5	46	-67
CNCc1sccc1C	43*	-32	.	.	0	6
Cc1ccc(NC(=O)CN2C(=O)N/C(=C/c3cc(C)n(-c4ccc(C(=O)O)cc4)c3C)C2=O)cc1	1	-8	24	-3	3	8
SMILES	FGF22 binding	PAX8 reporter	PGC1a acetyl inh	FN deposition inh	EWS-Fli inh	Env fusion inh
COc1ccc(S(=O)(=O)Nc2ccc3c(c2)C(=O)N([C@H](C)CO)C[C@@H](C)[C@@H](CN(C)Cc2ccccc2)OCCCC[C@H](C)O3)cc1	0	24	-16	11	32	-38[16.7 µM]
CCN(C(=O)Cc1c(C(=O)O)n(C)c2ccccc12)c1ccc(F)cc1	43*	-4	-7	-16	-14	-10
CO[C@@H](CN(C)Cc1nccs1)[C@H](C)CN([C@H](C)CO)S(=O)(=O)c1ccc(C)cc1	0	.	4	-1	2	.
CCCC(=O)Nc1ccc2c(c1)C(=O)N(C)[C@H]1CC[C@@H](CC(=O)NC3CCCC3)O[C@H]1CO2	0	1	-7	1	2	-12[16.7 µM]
C[C@H](CO)N1C[C@H](C)[C@H](CN(C)C(=O)Nc2ccc(F)cc2)Oc2c(NS(=O)(=O)c3ccc(F)cc3)cccc2C1=O	-1	.	4	.	-1	-62[16.7 µM]
Cn1cnc(CCNC(=O)[C@@H]2[C@@H](CO)[C@@H]3Cn4c(cccc4=O)[C@@H]3N2C(=O)Nc2ccccc2)c1	0	-9	.	-4	-6	4[16.7 µM]
C[C@H]1CN([C@@H](C)CO)C(=O)Cc2cc(NC(=O)C3CC3)ccc2O[C@H]1CN(C)C	0	-5	-4	6	.	-8[16.7 µM]
CCCC(=O)N1CC2(CCN(CC3CCCC3)CC2)c2c([nH]c3cc(OC)ccc23)[C@@H]1CO	.	.	-3	.	-4	.
C[C@@H]1CN([C@@H](C)CO)C(=O)c2cccc(NC(=O)CCCCCC(=O)Nc3ccccc3N)c2O[C@@H]1CN(C)C	0	-5	9	.	-18	.
C=CC[C@@]12N=C(c3ccc(OCCCO)cc3)O[C@@H]1c1ccccc1CN(CCS(=O)(=O)c1ccccc1)C2=O	0	77*	-4	.	5	19[16.7 µM]
O=C(CCl)N1CCN(S(=O)(=O)c2ccc3ccccc3c2)CC1	0	3	3	8	60*	2
C=CCNCC(=O)N1N=C(c2ccc3ccccc3c2)CC1c1ccc(OC)cc1 (stereo unspecified)	43*	6	-31	8	21	-8
CCOC(=O)C1=C(N)OC2=C(C(=O)CC(C)(C)C2)C1c1cccnc1 (stereo unspecified)	.	17	1	4	.	13
CC(C)C#Cc1cnc2c(c1)C(=O)N([C@@H](C)CO)C[C@@H](C)[C@H](CN(C)C(=O)Nc1cc(F)ccc1F)O2	0	.	0	.	15	4[16.7 µM]
COc1cc(/C=C2\N=C(c3ccccc3)NNC2=O)cc(OC)c1OC	0	44	4	-16	56*	-126
C/C(CC(=O)NCc1ccco1)=N\NC(=O)COc1ccc(C)cc1	0	65*	.	-7	4	.
CCOc1cc(/C=C2\COc3ccccc3C2=O)cc(Br)c1OCC(=O)N(C)C	-1	10	.	-2	63*	-63
COCCN(Cc1cc2cc(C)ccc2n2nnnc12)C(=S)Nc1ccc(C)cc1	1	0	-16	0	14	-3
Cc1ccc(C)c(NS(=O)(=O)c2ccc(-c3cnc(C4CC4)o3)cc2)c1	0	85*	.	-20	.	21
